# Rpn11 block: Rpn11 (PSMD14) deubiquitinase inhibitors, primary screen, biochemical, fluorescence polarization, uHTS. 360,000 compounds, 0.59% hits. inhibition, % at 20 µM. 26S proteasome non-ATPase regulatory subunit 14 (Homo sapiens), O00487. human 26S proteasome, Ub4-pepOG fluorescence polarization; 20S core pre-blocked with epoxomicin. AID 588493, 2011;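 active = inhibition at 20 µM, scaled to each plate's controls, above about 33%, limit read from the data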
# Target sequence (O00487 whole entry, looked up): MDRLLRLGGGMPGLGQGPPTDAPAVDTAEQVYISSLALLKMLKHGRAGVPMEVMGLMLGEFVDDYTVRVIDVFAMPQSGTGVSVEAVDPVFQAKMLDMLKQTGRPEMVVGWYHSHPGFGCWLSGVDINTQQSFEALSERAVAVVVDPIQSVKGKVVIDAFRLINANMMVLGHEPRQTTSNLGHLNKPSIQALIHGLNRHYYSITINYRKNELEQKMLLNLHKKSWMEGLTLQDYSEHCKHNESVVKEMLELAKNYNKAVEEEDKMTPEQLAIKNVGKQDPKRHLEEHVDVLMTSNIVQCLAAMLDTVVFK
# PLCb3 inh: human PLC-beta3 inhibitors, primary screen, biochemical, fluorescence | 370,000 compounds, 0.18% hits | Purified PLC-beta3, fluorogenic substrate | AID 720704, 2013 | inhibition, % at 12.2 µM; in the data active = inhibition above about 11%;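 also: 0% = median of compound wells on plate and 100% = full blocker control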
# UCH37 DUB inh: inhibitors of human UCH37 deubiquitinase, primary screen, biochemical, Ub-AMC cleavage, fluorescence; Ubiquitin carboxyl-terminal hydrolase isozyme L5 (Homo sapiens), Q9Y5K5; purified proteasome/UCH37; inhibition, % (test concentration not listed); 330,000 compounds, 0.33% hits;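 active = mean inhibition over replicate wells above about 20%, limit read from the data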;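 also: 0% = compound-free wells with enzyme and 100% = wells lacking proteasome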
# Target sequence (Q9Y5K5 whole entry, looked up): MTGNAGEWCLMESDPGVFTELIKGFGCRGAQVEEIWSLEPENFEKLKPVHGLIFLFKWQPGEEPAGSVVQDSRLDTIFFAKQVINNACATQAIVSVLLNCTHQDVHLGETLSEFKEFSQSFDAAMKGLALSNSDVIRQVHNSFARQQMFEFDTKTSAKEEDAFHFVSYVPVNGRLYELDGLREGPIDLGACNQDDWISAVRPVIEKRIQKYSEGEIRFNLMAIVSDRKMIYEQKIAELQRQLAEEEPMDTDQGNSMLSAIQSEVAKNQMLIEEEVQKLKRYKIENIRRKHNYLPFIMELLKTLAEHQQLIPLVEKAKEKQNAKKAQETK
#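 assay system = human UCH37 enzyme supplied as purified proteasome complex | amount = proteasome at 0.15 nM in the dispensed enzyme solution | schedule = 30 min compound-proteasome preincubation then 25 min substrate reaction, room temperature | measured by = fluorescence, ex 355 nm, em 460 nm | benchmarks = no-proteasome wells (full inhibition) and compound-free wells (no inhibition)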
# PLCg1 inh: PLC-gamma1 enzyme inhibitors, primary screen, biochemical, fluorescence, purified enzyme | 1-phosphatidylinositol 4,5-bisphosphate phosphodiesterase gamma-1 (Homo sapiens), P19174 | fluorogenic substrate | inhibition, % at 12.2 µM | 370,000 compounds, 0.84% hits | AID 720700, 2013; in the data active = inhibition above about 9.5%
# Rpn11 confirm: Rpn11 (PSMD14) deubiquitinase inhibitors, confirmation, biochemical, fluorescence polarization, single concentration. shares compounds with Rpn11 block. purified human 26S proteasome, Ub4-pepOG fluorescence polarization; proteasome pretreated with epoxomicin. inhibition, % at 20 µM. 1,900 compounds, 29% hits. AID 602318, 2012
# MMP-2 inh: MMP-2 enzyme inhibition, confirmation, counter-screen for RPN11 inhibitor project, biochemical, fluorescence, single concentration; shares compounds with Rpn11 block; recombinant MMP-2, FRET peptide cleavage fluorescence; inhibition, % at 20 µM; 1,900 compounds, 4% hits; AID 602330, 2012;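 also: human MMP-2 activated beforehand with APMA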
# Thrombin inh: bovine thrombin protease inhibition, confirmation, counter-screen for Rpn11 inhibitor project, biochemical, fluorescence polarization, single concentration; shares compounds with Rpn11 block; bovine thrombin cleavage of Ub4-pepOG; inhibition, % at 20 µM; 1,900 compounds, 13% hits;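 active = mean inhibition at least 40% at 20 µM, or signal 3 deviations below plate average, so some actives read negative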;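 also: plate controls were thrombin with DMSO for no effect and buffer wells lacking thrombin for full effect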
# Active calls of the source: *; i = inactive; . = no result given. Sampled rows, rich in hits. Any-hit rate of the full collection: about 1.7%. Rule as the data show it, unless noted: active = inhibition above about 40%; inactive = the rest.
SMILES,Rpn11 block,PLCb3 inh,UCH37 DUB inh,PLCg1 inh,Rpn11 confirm,MMP-2 inh,Thrombin inh
O=C(COC(=O)c1ccc(O)cc1)NC(=O)NCc1ccccc1,0,-5,1,5,.,.,.
CCOC(=O)Cn1c(=NC(=O)c2nc3ccccc3s2)sc2cc(S(N)(=O)=O)ccc21,41*,-75,-163,-66,7,-16,-5
COc1cc(/C=C2\NC(=S)N(C)C2=O)ccc1O,73*,-18,9,-18,54*,49*,43*
N#CC(=NNc1ccc(S(=O)(=O)N2CCCCC2)cc1)C(N)=S,.,.,16,.,.,.,.
O=[N+]([O-])c1ccc(S(=O)(=O)NN=Cc2ccsc2)cc1,.,.,9,.,.,.,.
COc1cccc(C=c2sc3nc(-c4cccs4)nn3c2=O)c1OC,.,.,-2,.,.,.,.
CCOC(=O)c1sc(N2C(=O)C(O)=C(C(=O)c3ccco3)C2c2cccc(Cl)c2)nc1C (stereo not drawn),55*,-69,.,-34,15,39,5
COc1ccc(C2CC(c3ccccc3)=NN2c2ccc(N)cc2)cc1 (stereo not drawn),48*,-356,-7,-290,37,36,16
Cc1cc(Cl)c(S(=O)(=O)NN=Cc2ccc3c(c2)OCO3)c(Cl)c1,.,.,2,.,.,.,.
O=C(N/N=C/c1ccco1)c1ccc(NC(=O)c2ccc(Cl)cc2)cc1,43*,-10,.,-3,-5,-1,-5
CC(O)C(=O)NN=Cc1cccc2ccccc12 (stereo not drawn),.,.,5,.,.,.,.
O=C(N/N=C/c1ccncc1)c1ccc(NC(=O)c2ccc(Cl)cc2)cc1,45*,0,.,1,17,-6,2
Nc1nnnn1N=Cc1ccccc1OCc1ccc(Cl)cc1Cl,.,.,1,.,.,.,.
CCOc1ccc(C=NNc2cc(=O)n(C)c(=O)n2C)cc1,.,.,4,.,.,.,.
Cn1cc(C(=O)c2ccc(Cl)cc2Cl)cc1C(=O)NN=C(N)COc1ccc(F)cc1,.,.,0,.,.,.,.
O=c1c(-c2ccnn2-c2ccc(F)cc2)cnc2n1CCS2,-3,0,1,-1,.,.,.
COc1cc(/C=C(/C#N)c2nc3ccccc3c(=O)[nH]2)ccc1O,140*,-17,5,-19,40,12,5
Cn1cccc1CC(=O)NN=Cc1ccc(C(C)(C)C)cc1,.,.,4,.,.,.,.
COC(=O)/C=c1/s/c(=C(\C#N)C(=O)NCc2ccco2)n(-c2ccc(C)cc2)c1=O,57*,-6,.,-3,11,-12,20
O=C(CCCN1C(=O)/C(=C\c2cccs2)SC1=S)Nc1ccccn1,34*,1,6,1,5,-35,-8
COc1ccccc1Cc1c(-c2cccc(Cl)c2)nc2ccc(Br)cn12,61*,-18,.,-14,50*,0,36
COc1ccc(N(C)C(=O)CC2(CC(=O)O)CCCCC2)cc1,57*,-2,-5,0,-2,-34,0
O=C(NN=Cc1cccs1)c1cccnc1,.,.,6,.,.,.,.
Cc1cc(C(=O)c2cccs2)c(N)s1,53*,-11,5,-8,50*,-26,39
Cc1ccc2nc(C(Cl)(Cl)Cl)nc(NN=Cc3ccncc3)c2c1,.,.,9,.,.,.,.
SMILES,Rpn11 block,PLCb3 inh,UCH37 DUB inh,PLCg1 inh,Rpn11 confirm,MMP-2 inh,Thrombin inh
COc1ccc(/C=C2\Oc3cc(OCC(=O)N4CCC[C@H]4C(=O)O)ccc3C2=O)c(OC)c1,59*,.,3,.,142*,-1,87*
Cc1sc2nc(CSc3nnc(Cc4cccs4)n3C3CCCCC3)[nH]c(=O)c2c1C,72*,-13,2,-12,102*,-7,59*
COc1ccc(NC(=O)CN(C)S(=O)(=O)c2ccc(C)cc2)c([N+](=O)[O-])c1,82*,1,3,4,37,-28,0
CC1(C)CC(=O)C(N=Nc2cc(Cl)c(Cl)c(Cl)c2)=C(O)C1,0,2,4,2,.,.,.
CC1(c2nnc(-c3ccccc3)o2)CC(c2ccc(F)cc2)=NO1 (stereo not drawn),-8,0,2,1,.,.,.
Cc1ccccc1-n1nnnc1SCC(C)C,2,0,3,-1,.,.,.
O=C(Nc1ccccc1)Nc1ccc(F)c([N+](=O)[O-])c1,7,4,3,6,.,.,.
N#Cc1c(-c2ccco2)cc(-c2ccc(F)cc2)nc1N,73*,-408,-216,-349,50*,-2,38
COc1ccc(S(=O)(=O)N(CC(=O)NN=Cc2ccc(C(=O)O)cc2)Cc2ccccc2)cc1OC,.,.,6,.,.,.,.
C/C(C=NNC(=O)Cc1cccn1C)=C\c1ccccc1,.,.,2,.,.,.,.
Cc1nnc(N2CCCC(C(=O)NCc3ccc(OC(C)C)cc3)C2)c2nn(-c3ccccc3)c(C)c12 (stereo not drawn),53*,-188,-93,-127,23,-11,10
Cc1ccc(NC(=O)CSc2ccccc2)cc1S(=O)(=O)N1CCCCC1,0,-1,1,3,.,.,.
CCOc1ccc(N2C(=O)S/C(=C\c3ccc(O)c(OCC)c3)C2=O)cc1,47*,-31,0,-20,9,26,-1
NC(=O)c1sc2nc(-c3ccccc3)ccc2c1N,45*,i,-101,i,-10,-32,-15
Cn1cc(S(=O)(=O)CC(=O)N2CCCc3ccccc32)c2ccccc21,70*,-5,0,-1,-3,-28,-4

# Source: PubChem (several laboratories)
